# Activity calls are given as the source filed them. The rule behind the calls is not given here.
# Legend:
# Candida albicans [1] = assay: Antifungal activity against Candida albicans MTCC 3017 after 48 hrs by agar dilution method; type: functional; conditions: MTCC 3017, 48 h
# Procedure, shortened: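 Same disk/dilution format as the antibacterial assay, on potato dextrose agar (39 g/L). Compounds were from DMSO stock, loaded at 1 to 80 per disk, in triplicate. Plates were incubated at 28 ± 2 °C for 48 h. MIC was the lowest amount that arrested growth. Equivalent DMSO served as solvent control.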
# Pseudomonas aeruginosa [2] = assay: Antibacterial activity against Pseudomonas aeruginosa MTCC 2453 after 24 hrs by agar dilution method; type: functional; conditions: MTCC 2453, 24 h
# Escherichia coli = assay: Antibacterial activity against Escherichia coli MTCC 739 at 80 ug/ml after 24 hrs by agar dilution method; type: functional, organism-based
# Bacillus subtilis [3] = assay: Antibacterial activity against Bacillus subtilis MTCC 121 after 24 hrs by agar dilution method; type: functional; conditions: MTCC 121, 24 h
# Micrococcus luteus [4] = assay: Antibacterial activity against Micrococcus luteus MTCC 2470 after 24 hrs by agar dilution method; type: functional; conditions: MTCC 2470, 24 h
# Staphylococcus [5] = assay: Antibacterial activity against Staphylococcus MLS-16 MTCC 2940 after 24 hrs by agar dilution method; type: functional; conditions: MLS-16 MTCC 2940, 24 h
# [6] = tested on: Mycobacterium tuberculosis; assay: Antibacterial activity against Mycobacterium tuberculosis H37Rv at 32 ug/ml […] by agar dilution method; type: functional, organism-based
# Raoultella planticola = assay: Antibacterial activity against Klebsiella planticola MTCC 530 at 80 ug/ml after 24 hrs by agar dilution method; type: functional, organism-based
# Staphylococcus aureus [7] = assay: Antibacterial activity against Staphylococcus aureus MTCC 96 after 24 hrs by agar dilution method; type: functional; conditions: MTCC 96, 24 h
# Bacillus subtilis [8] = assay: Antibacterial activity against Bacillus subtilis MTCC 121 at 20 ug/ml after 24 hrs by disk diffusion method; type: functional; conditions: MTCC 121, 24 h, read-out: IZ
# Pseudomonas aeruginosa [9] = assay: Antibacterial activity against Pseudomonas aeruginosa MTCC 2453 at 20 ug/ml after 24 hrs by disk diffusion method; type: functional; conditions: MTCC 2453, 24 h, read-out: IZ
# Micrococcus luteus [10] = assay: Antibacterial activity against Micrococcus luteus MTCC 2470 at 20 ug/ml after 24 hrs by disk diffusion method; type: functional; conditions: MTCC 2470, 24 h, read-out: IZ
# Staphylococcus aureus [11] = assay: Antibacterial activity against Staphylococcus aureus MTCC 96 at 20 ug/ml after 24 hrs by disk diffusion method; type: functional; conditions: MTCC 96, 24 h, read-out: IZ
# Candida albicans [12] = assay: Antifungal activity against Candida albicans MTCC 3017 at 20 ug/ml after 24 hrs by disk diffusion method; type: functional; conditions: MTCC 3017, 24 h, read-out: IZ
# Staphylococcus [13] = assay: Antibacterial activity against Staphylococcus MLS-16 MTCC 2940 at 20 ug/ml after 24 hrs by disk diffusion method; type: functional; conditions: MLS-16 MTCC 2940, 24 h, read-out: IZ
# Pseudomonas aeruginosa [14] = assay: Antibacterial activity against Pseudomonas aeruginosa MTCC 2453 at 80 ug/ml after 24 hrs by agar dilution method; type: functional, organism-based
# Micrococcus luteus [15] = assay: Antibacterial activity against Micrococcus luteus MTCC 2470 at 80 ug/ml after 24 hrs by agar dilution method; type: functional, organism-based
Structure (SMILES),MIC (Candida albicans [1]) [µg/mL],MIC (Pseudomonas aeruginosa [2]) [µg/mL],Activity (Escherichia coli),MIC (Bacillus subtilis [3]) [µg/mL],MIC (Micrococcus luteus [4]) [µg/mL],MIC (Staphylococcus [5]) [µg/mL],Activity [6],Activity (Raoultella planticola),MIC (Staphylococcus aureus [7]) [µg/mL],zone of inhibition at 20 µg/mL (Bacillus subtilis [8]) [mm],zone of inhibition at 20 µg/mL (Pseudomonas aeruginosa [9]) [mm],zone of inhibition at 20 µg/mL (Micrococcus luteus [10]) [mm],zone of inhibition at 20 µg/mL (Staphylococcus aureus [11]) [mm],zone of inhibition at 20 µg/mL (Candida albicans [12]) [mm],zone of inhibition at 20 µg/mL (Staphylococcus [13]) [mm],Activity (Pseudomonas aeruginosa [14]),Activity (Micrococcus luteus [15])
CC(C)(C)OC(=O)N1CCN(c2ccc(N3C[C@H](CNS(=O)(=O)c4ccc(F)cc4)OC3=O)cc2F)CC1,10,20,inactive,20,10,10,inactive,inactive,10,,,,,,,,
O=C1O[C@@H](CNS(=O)(=O)c2cccs2)CN1c1ccc(N2CCOCC2)c(F)c1,4,4,inactive,4,6,4,inactive,inactive,4,20,19,15,20,18,18,,
O=C1O[C@@H](CNS(=O)(=O)c2cccc(Cl)c2)CN1c1ccc(N2CCOCC2)c(F)c1,8,,inactive,6,8,6,inactive,inactive,6,,,,,,,inactive,
CC(C)(C)OC(=O)N1CCN(c2ccc(N3C[C@H](CNS(=O)(=O)c4ccc(C(F)(F)F)cc4)OC3=O)cc2F)CC1,20,10,inactive,8,20,10,inactive,inactive,10,,,,,,,,
O=C1O[C@@H](CNS(=O)(=O)c2ccc(F)c(F)c2)CN1c1ccc(N2CCOCC2)c(F)c1,10,10,,10,,10,inactive,,,,,,,,,,inactive
O=C1O[C@@H](CNS(=O)(=O)c2cccs2)CN1c1ccc(N2CCSCC2)c(F)c1,4,4,inactive,2,6,4,inactive,inactive,4,,,,,,,,
O=C1O[C@@H](CNS(=O)(=O)c2cccc3cccnc23)CN1c1ccc(N2CCSCC2)c(F)c1,8,8,inactive,8,,6,inactive,inactive,6,,,,,,,,inactive
O=C1O[C@@H](CNS(=O)(=O)c2ccc(F)c(Cl)c2)CN1c1ccc(N2CCSCC2)c(F)c1,20,,inactive,10,,8,inactive,inactive,8,,,,,,,inactive,inactive
CC(=O)NC[C@H]1CN(c2ccc(N3CCOCC3)c(F)c2)C(=O)O1 [LINEZOLID],,,,1.5,1,1.5,,,1.5,10,12,20,28,,18,,
O=C1O[C@@H](CNS(=O)(=O)c2cccc3cccnc23)CN1c1ccc(N2CCOCC2)c(F)c1,20,6,inactive,8,8,10,inactive,inactive,10,,,,,,,,
O=C1O[C@@H](CNS(=O)(=O)c2ccc(C(F)(F)F)cc2)CN1c1ccc(N2CCNCC2)c(F)c1,10,8,inactive,8,8,6,,inactive,6,16,16,13,17,15,15,,
O=C1O[C@@H](CNS(=O)(=O)c2ccc(F)c(Cl)c2)CN1c1ccc(N2CCOCC2)c(F)c1,6,,inactive,6,6,6,inactive,inactive,6,,,,,,,inactive,
O=C1O[C@@H](CNS(=O)(=O)c2ccc(Oc3ccccc3)cc2)CN1c1ccc(N2CCOCC2)c(F)c1,6,,inactive,8,8,4,inactive,inactive,4,,,,,,,inactive,
O=C1O[C@@H](CNS(=O)(=O)c2ccc(C(F)(F)F)cc2)CN1c1ccc(N2CCOCC2)c(F)c1,20,8,inactive,8,8,10,inactive,inactive,10,,,,,,,,
CC(=O)c1ccc(S(=O)(=O)NC[C@H]2CN(c3ccc(N4CCSCC4)c(F)c3)C(=O)O2)cc1,20,,inactive,10,,8,inactive,inactive,8,,,,,,,inactive,inactive
CC(=O)Nc1nc(C)c(S(=O)(=O)NC[C@H]2CN(c3ccc(N4CCSCC4)c(F)c3)C(=O)O2)s1,8,8,inactive,10,,8,,inactive,8,,,,,,,,inactive
O=C1O[C@@H](CNS(=O)(=O)c2ccc(F)cc2)CN1c1ccc(N2CCNCC2)c(F)c1,8,4,inactive,10,4,8,,inactive,8,20,18,14,17,16,17,,
O=C1O[C@@H](CNS(=O)(=O)c2ccc(F)c(F)c2F)CN1c1ccc(N2CCOCC2)c(F)c1,6,8,inactive,6,,6,inactive,inactive,6,,,,,,,,inactive
O=C1O[C@@H](CNS(=O)(=O)c2ccc(C(F)(F)F)cc2)CN1c1ccc(N2CCSCC2)c(F)c1,8,8,inactive,10,,8,inactive,inactive,8,,,,,,,,inactive
O=C1O[C@@H](CNS(=O)(=O)c2cc(Cl)cc(Cl)c2)CN1c1ccc(N2CCOCC2)c(F)c1,8,40,inactive,8,,8,inactive,inactive,8,,,,,,,,inactive
CC(=O)c1ccc(S(=O)(=O)NC[C@H]2CN(c3ccc(N4CCOCC4)c(F)c3)C(=O)O2)cc1,6,,inactive,6,6,6,inactive,inactive,6,,,,,,,inactive,
OC(Cn1cncn1)(Cn1cncn1)c1ccc(F)cc1F [FLUCONAZOLE],1,,,,,,,,,,,,,20,,,
CC(=O)Nc1nc(C)c(S(=O)(=O)NC[C@H]2CN(c3ccc(N4CCOCC4)c(F)c3)C(=O)O2)s1,20,8,inactive,8,,20,,inactive,20,,,,,,,,inactive
O=C1O[C@@H](CNS(=O)(=O)c2cc(S(=O)(=O)c3ccccc3)cs2)CN1c1ccc(N2CCSCC2)c(F)c1,8,8,inactive,8,,6,inactive,inactive,6,,,,,,,,inactive

# — ChEMBL document CHEMBL2331333, “Synthesis, biological evaluation of new oxazolidino-sulfonamides as potential antimicrobial agents” (2013)
